Assay results as given in ChEMBL document CHEMBL1156597, “Structure-activity relationship of kahalalide F synthetic analogues” (J Med Chem, 2008).

Key:
[1] = Cytotoxicity against human IGROV-ET cells after 48 hrs by SRB assay; assay type: functional; conditions: for CC50: read-out: LC50 (the source's name)
Method in brief: (§1)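 Cells grown in RPMI 1640 with 10% FBS and penicillin/streptomycin at 37 °C and 5% CO₂, trypsinized, then seeded at 5 × 10³/well. After 18 h drug-free attachment, samples in DMSO/EtOH/PBS (0.5:0.5:99) were added for 48 h continuous exposure. Cells were fixed with cold TCA (1 h, 4 °C) and stained with SRB (10 min). Tris-solubilized stain read at 490 nm. Triplicate wells, mean ± SD; GI₅₀ derived.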

DU-145 = experiment: Cytotoxicity against human DU145 cells after 48 hrs by SRB assay; assay type: functional, cell-based; conditions: Homo sapiens, DU-145, 48 h; for GI50: read-out: GI50; for CC50: read-out: LC50 (the source's name); method in brief: as §1
LoVo [2] = experiment: Cytotoxicity against human doxorubicin resistant LoVo cells after 48 hrs by SRB assay; assay type: functional; conditions: for CC50: read-out: LC50 (the source's name); method in brief: as §1
K562 = experiment: Cytotoxicity against human K562 cells after 48 hrs by SRB assay; assay type: functional; conditions: K562, 48 h; for CC50: read-out: LC50 (the source's name); method in brief: as §1
HT-29 = experiment: Cytotoxicity against human HT29 cells after 48 hrs by SRB assay; assay type: functional, cell-based; conditions: Homo sapiens, HT-29, 48 h; for CC50: read-out: LC50 (the source's name); method in brief: as §1
SK-MEL-28 = experiment: Cytotoxicity against human SK-MEL-28 cells after 48 hrs by SRB assay; assay type: functional, cell-based; conditions: Homo sapiens, SK-MEL-28, 48 h; for CC50: read-out: LC50 (the source's name); for GI50: read-out: GI50; method in brief: as §1
HeLa = experiment: Cytotoxicity against human HeLa cells after 48 hrs by SRB assay; assay type: functional; conditions: for CC50: read-out: LC50 (the source's name); method in brief: as §1
[3] = Cytotoxicity against human HeLa-APL cells after 48 hrs by SRB assay; assay type: functional; method in brief: as §1
[4] = Cytotoxicity against human IGROV cells after 48 hrs by SRB assay; assay type: functional; conditions: read-out: LC50 (the source's name); method in brief: as §1
LoVo [5] = experiment: Cytotoxicity against human LoVo cells after 48 hrs by SRB assay; assay type: functional; conditions: for CC50: read-out: LC50 (the source's name)
A549 = experiment: Cytotoxicity against human A549 cells after 48 hrs by SRB assay; assay type: functional, cell-based; conditions: Homo sapiens, A549, 48 h; method in brief: as §1
PANC-1 = experiment: Cytotoxicity against human PANC1 cells after 48 hrs by SRB assay; assay type: functional; conditions: PANC-1, 48 h; for CC50: read-out: LC50 (the source's name); method in brief: as §1
SK-BR-3 = experiment: Cytotoxicity against human SKBR3 cells after 48 hrs by SRB assay; assay type: functional; conditions: SK-BR-3, 48 h; method in brief: as §1

SMILES | CC50 [1] [nM] | TGI (DU-145) [nM] | GI50 (DU-145) [nM] | CC50 (DU-145) [nM] | CC50 (LoVo [2]) [nM] | CC50 (K562) [nM] | CC50 (HT-29) [nM] | CC50 (SK-MEL-28) [nM] | GI50 (HeLa) [nM] | TGI (HeLa) [nM] | CC50 (HeLa) [nM] | LC50 (concentration giving 50% net cell kill) [3] [nM] | CC50 [4] [nM] | GI50 (LoVo [5]) [nM] | TGI (LoVo [5]) [nM] | CC50 (LoVo [5]) [nM] | LC50 (A549) [nM] | GI50 (PANC-1) [nM] | TGI (PANC-1) [nM] | CC50 (PANC-1) [nM] | also measured
C/C=C1\NC(=O)[C@H](Cc2ccccc2)NC(=O)[C@@H](C(C)C)NC(=O)[C@@H]([C@H](C)CC)NC(=O)[C@H](NC(=O)[C@H](NC(=O)[C@H](CCCN)NC(=O)[C@H]2CCCN2C(=O)[C@H](NC(=O)[C@@H](NC(=O)[C@@H](NC(=O)[C@H](NC(=O)CC[C@@H](C)[C@H]2CC[C@H]3[C@@H]4CC[C@@H]5C[C@H](O)CC[C@]5(C)[C@H]4CC[C@]23C)C(C)C)[C@@H](C)O)C(C)C)C(C)C)[C@H](C)CC)[C@H](C)OC(=O)[C@H](C(C)C)NC1=O | 2280 | 6000 | 5100 | 3310 | 9860 | 8320 | 10300 | 3870 | 740 | 5420 | 3130 | 3580 | 2710 | 14900 | 16900 | 9830 | 3580 | 4350 | 9720 | 5520 | TGI [1]: 5580 nM; GI50 ([1]; read-out: GI50): 4400 nM
C/C=C1\NC(=O)[C@H](Cc2ccccc2)NC(=O)[C@@H](C(C)C)NC(=O)[C@@H]([C@H](C)CC)NC(=O)[C@H](NC(=O)[C@H](NC(=O)[C@H](CCCN)NC(=O)[C@H]2CCCN2C(=O)[C@H](NC(=O)[C@@H](NC(=O)[C@@H](NC(=O)CNC(=O)CCCC(C)C)[C@@H](C)O)C(C)C)C(C)C)[C@H](C)CC)[C@H](C)OC(=O)[C@H](C(C)C)NC1=O | 1200 | – | – | 1750 | 5200 | 4390 | 5410 | 2040 | 672 | 1320 | 1650 | 1890 | 1430 | 8760 | 8900 | 5180 | 1890 | 499 | 1250 | 2110 | GI50 (LoVo [2]): 11100 nM; TGI (LoVo [2]): 9100 nM; GI50 (K562): 3850 nM; TGI (K562): 11400 nM; GI50 (HT-29): 10900 nM; TGI (HT-29): 9540 nM
CC[C@@H](C)[C@@H](NC(=O)[C@H](CCCN)NC(=O)[C@H]1CCCN1C(=O)[C@H](NC(=O)[C@@H](NC(=O)[C@@H](NC(=O)[C@H](NC(=O)CCCC(C)C)C(C)C)[C@@H](C)O)C(C)C)C(C)C)C(=O)N[C@H]1C(=O)N[C@H]([C@H](C)CC)C(=O)N[C@H](C(C)C)C(=O)N[C@@H](Cc2ccccc2)C(=O)N/C(=C\c2ccccc2)C(=O)N[C@@H](C(C)C)C(=O)O[C@H]1C | 629 | 1120 | 1390 | 893 | – | – | 5220 | 1390 | 1500 | 1180 | 936 | 704 | 559 | 836 | 1420 | 1890 | 1110 | 4540 | 4450 | 2140 | TGI (SK-BR-3): 1150 nM; GI50 (SK-BR-3; read-out: GI50): 601 nM; CC50 (SK-BR-3; read-out: LC50 (the source's name)): 806 nM; GI50 (HT-29): 5130 nM; TGI (HT-29): 10100 nM
C/C=C1\NC(=O)[C@H](Cc2ccccc2)NC(=O)[C@@H](C(C)C)NC(=O)[C@@H]([C@H](C)CC)NC(=O)[C@H](NC(=O)[C@H](NC(=O)[C@H](CCCN)NC(=O)[C@H]2CCCN2C(=O)[C@H](NC(=O)[C@@H](NC(=O)[C@@H](NC(=O)[C@@H](CCC(N)=O)NC(=O)CCCC(C)C)[C@@H](C)O)C(C)C)C(C)C)[C@H](C)CC)[C@H](C)OC(=O)[C@H](C(C)C)NC1=O | 653 | 1390 | 1460 | 1320 | 1670 | 2790 | 2870 | 1230 | 452 | 649 | 915 | 1800 | 743 | 1460 | 1800 | 2220 | 664 | 168 | 222 | 361 | GI50 [1]: 947 nM; GI50 ([1]; read-out: GI50): 1330 nM; GI50 (LoVo [2]): 610 nM; TGI (LoVo [2]): 1080 nM; GI50 (HT-29): 2300 nM; TGI (HT-29): 2560 nM; TGI (SK-MEL-28): 1280 nM; GI50 (SK-MEL-28): 1340 nM; GI50 [3]: 2420 nM; TGI [3]: 3200 nM; GI50 (A549): 350 nM; GI50 (A549; read-out: GI50): 234 nM
CC[C@@H](C)[C@@H](NC(=O)[C@H](CCCN)NC(=O)[C@H]1CCCN1C(=O)[C@H](NC(=O)[C@@H](NC(=O)[C@@H](NC(=O)[C@H](NC(=O)CCCC(C)C)C(C)C)[C@@H](C)O)C(C)C)C(C)C)C(=O)N[C@H]1C(=O)N[C@H]([C@H](C)CC)C(=O)N[C@H](C(C)C)C(=O)N[C@@H](Cc2ccccc2)C(=O)N[C@H](CC)C(=O)N[C@@H](C(C)C)C(=O)O[C@H]1C | 748 | 3040 | 3260 | 1700 | 2280 | 2730 | 3210 | 1980 | – | – | 1600 | 1840 | 963 | 2630 | 2740 | 2830 | 1830 | 4090 | 4980 | 2830 | GI50 (LoVo [2]): 1760 nM; TGI (LoVo [2]): 2000 nM; GI50 (HT-29): 3660 nM; TGI (HT-29): 3410 nM; TGI (SK-MEL-28): 3360 nM; GI50 (SK-MEL-28): 3100 nM; TGI (A549): 3020 nM; GI50 (A549; read-out: GI50): 3230 nM
C/C=C1\NC(=O)[C@H](Cc2ccccc2)NC(=O)[C@@H](C(C)C)NC(=O)[C@@H]([C@H](C)CC)NC(=O)[C@H](NC(=O)[C@H](NC(=O)[C@H](CCCN)NC(=O)[C@H]2CCCN2C(=O)[C@H](NC(=O)[C@@H](NC(=O)[C@@H](NC(=O)[C@H](NC(=O)CC(C)C)C(C)C)[C@@H](C)O)C(C)C)C(C)C)[C@H](C)CC)[C@H](C)OC(=O)[C@H](C(C)C)NC1=O | 708 | 1860 | 2070 | 1660 | 1880 | 3810 | 3140 | 1330 | 2090 | 2090 | 1630 | 1690 | 848 | 1630 | 1990 | 2420 | 1710 | – | – | 2880 | GI50 (LoVo [2]): 882 nM; TGI (LoVo [2]): 1390 nM; GI50 (HT-29): 2980 nM; TGI (HT-29): 3060 nM; TGI (SK-MEL-28): 1620 nM; GI50 (SK-MEL-28): 1980 nM; GI50 [3]: 2330 nM; TGI [3]: 2000 nM; TGI (A549): 1700 nM; GI50 (A549; read-out: GI50): 1680 nM
C/C=C1\NC(=O)[C@H](Cc2ccccc2)NC(=O)[C@@H](C(C)C)NC(=O)[C@@H]([C@H](C)CC)NC(=O)[C@H](N)[C@H](C)OC(=O)[C@H](C(C)C)NC1=O | 2280 | 6000 | 5100 | 3310 | 9860 | 8320 | 10300 | 3870 | 740 | 5420 | 3130 | 3580 | 2710 | 14900 | 16900 | 9830 | 3580 | 4350 | 9720 | 5520 | TGI [1]: 5580 nM; GI50 ([1]; read-out: GI50): 4400 nM
